Laboratory results from ChEMBL document CHEMBL3774363, “Potent Triazole Bisphosphonate Inhibitor of Geranylgeranyl Diphosphate Synthase” (ACS Med Chem Lett, 2015).
Active and inactive are the calls of the source. The rule behind the calls is not given here.

Key:
[1] = target: T1, Geranylgeranyl pyrophosphate synthase (Homo sapiens, UniProt O95749); experiment: Inhibition of recombinant GGDPS (unknown origin) assessed as radiolabeled GGPP formation preincubated for 10 mins followed by addition of 10 uM FPP substrate and [14C]IPP for 30 mins by liquid scintillation counter analysis
T1 sequence (O95749 whole entry): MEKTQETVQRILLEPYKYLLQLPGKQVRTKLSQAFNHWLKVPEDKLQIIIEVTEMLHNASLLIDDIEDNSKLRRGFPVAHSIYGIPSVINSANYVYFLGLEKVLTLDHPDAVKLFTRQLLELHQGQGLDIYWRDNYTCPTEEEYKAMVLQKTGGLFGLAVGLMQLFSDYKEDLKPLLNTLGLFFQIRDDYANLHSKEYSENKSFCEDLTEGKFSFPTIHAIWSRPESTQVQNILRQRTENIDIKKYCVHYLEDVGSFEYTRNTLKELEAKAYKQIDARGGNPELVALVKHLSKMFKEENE

[2] = target: T2, Geranylgeranyl pyrophosphate synthase (Homo sapiens) (UniProt O95749); experiment: Inhibition of GGDPS in human RPMI8226 cells assessed as disruption of Rap1a geranylation after 48 hrs by immunoblot analysis; assay type: cell-based; conditions: RPMI-8226
T2 sequence (whole entry): T1 sequence (O95749 whole entry)
How it was run: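 RPMI-8226 human myeloma cells incubated 48 h with or without compound, with lovastatin (10 μM) as positive control. Cells were lysed in RIPA buffer and immunoblotted with an antibody that detects only unmodified Rap1a, with β-tubulin as loading control. The value is the lowest concentration at which disruption was seen; blots are representative of two independent studies.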

[3] = Cytotoxicity against human RPMI8226 after 48 hrs by MTT assay; assay type: functional; conditions: RPMI-8226, 48 h
Homo sapiens = species on record: Homo sapiens; experiment: Selectivity index, ratio of IC50 for FDPS (unknown origin) to IC50 for GGDPS (unknown origin)
[4] = target: T3, Farnesyl pyrophosphate synthase (Homo sapiens, UniProt P14324); experiment: Inhibition of recombinant FDPS (unknown origin) assessed as radiolabeled FPP formation preincubated for 10 mins followed by addition of 10 uM GPP substrate and [14C]IPP for 30 mins by liquid scintillation counter analysis
T3 sequence (P14324 whole entry): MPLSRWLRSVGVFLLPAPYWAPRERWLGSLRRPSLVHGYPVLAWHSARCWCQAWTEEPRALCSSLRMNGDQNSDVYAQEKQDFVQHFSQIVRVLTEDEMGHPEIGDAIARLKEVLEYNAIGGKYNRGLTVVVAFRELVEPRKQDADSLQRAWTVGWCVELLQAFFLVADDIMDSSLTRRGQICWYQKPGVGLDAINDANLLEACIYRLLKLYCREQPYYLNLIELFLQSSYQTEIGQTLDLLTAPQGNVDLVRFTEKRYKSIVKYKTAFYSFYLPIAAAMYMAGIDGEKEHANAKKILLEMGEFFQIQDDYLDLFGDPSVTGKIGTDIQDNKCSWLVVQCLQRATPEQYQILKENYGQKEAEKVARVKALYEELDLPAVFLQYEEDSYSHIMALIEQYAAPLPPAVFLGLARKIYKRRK

[5] = target: T2, Geranylgeranyl pyrophosphate synthase (Homo sapiens); experiment: Inhibition of GGDPS in human RPMI8226 cells assessed as disruption of Rap1a geranylation at 50 nM after 48 hrs by immunoblot analysis; conditions: RPMI-8226

IC50 [1] [nM]	Activity [2] [µM]	Ratio IC50 (Homo sapiens)	IC50 [4] [nM]	SMILES	EC50 [3] [nM]	inhibition [5]
430	5	15	6600	CC(C)=CCCn1cc(CC(P(=O)(O)O)P(=O)(O)O)nn1	15000	
380	0.5	34	13000	CC(C)=CCC/C(C)=C/CC(Cc1cn(CCC=C(C)C)nn1)(P(=O)(O)O)P(=O)(O)O	1000	

SMILES	IC50 [1] [nM]	Activity [2] [µM]	Ratio IC50 (Homo sapiens)	IC50 [4] [nM]	EC50 [3] [nM]	inhibition [5]
CC(C)=CCC/C(C)=C/CCn1cc(CC(P(=O)(O)O)P(=O)(O)O)nn1	45	0.05	620	28000	190	Active
